Laboratory results as given in PMC3566574 (Organic & biomolecular chemistry, 2012).

How the values were obtained:
LasR [1] = biological target: T1, LasR (Pseudomonas aeruginosa, UniProt P25084); test: LasR agonism reporter gene assay; format: cell-based; conditions: 100 μM, normalized to OdDHL at 100 μM (100%); triplicate, error ≤10%
LasR [2] = biological target: T1, LasR; test: LasR antagonism reporter gene assay; format: cell-based; conditions: 100 μM against OdDHL at 10 nM; triplicate, error ≤10%
AbaR [3] = test: AbaR agonism reporter gene assay; format: cell-based, Acinetobacter baumannii; conditions: 100 μM, normalized to OH-dDHL at 100 μM (100%); triplicate, error ±10%
Method in brief: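 Overnight A. baumannii abaI::lacZ culture diluted 1:100 in LB (pH 7.0), added to test compound from DMSO stock (final 100 or 10 μM), incubated statically at 37 °C for 18–24 h. OD600 read; aliquot lysed with Z buffer, CHCl3 and 0.1% SDS; ONPG 20 min at […], stopped with 1 M Na2CO3; A420/A550 converted to Miller units. Triplicate; scaled to 100 μM OH-dDHL (100%).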

AbaR [4] = test: AbaR antagonism reporter gene assay; format: cell-based, Acinetobacter baumannii; conditions: 100 μM against OH-dDHL at 700 nM; triplicate, error ±10%

T1 sequence (P25084 whole entry): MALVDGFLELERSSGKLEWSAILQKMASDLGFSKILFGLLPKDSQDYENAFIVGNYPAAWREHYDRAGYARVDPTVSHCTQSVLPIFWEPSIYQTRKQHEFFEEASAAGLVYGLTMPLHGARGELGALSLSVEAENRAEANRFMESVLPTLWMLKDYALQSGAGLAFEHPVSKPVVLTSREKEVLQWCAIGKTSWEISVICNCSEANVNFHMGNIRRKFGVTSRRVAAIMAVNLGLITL

In the case of `CCCc1cn(CC(=O)NC2CCOC2=O)nn1` (stereo not shown) [I-A], the “Activation [%] LasR” value (LasR [1]) is reported as 0%, the “Inhibition [%] LasR” value (LasR [2]) is reported as 55% and the “Activation [%] AbaR” value (AbaR [3]) is reported as 0%. The “Inhibition [%] AbaR” value (AbaR [4]) was 47%.
